Data published in the EternaBench riboswitch data.

Tested on: MS2 coat protein
Experiment: apparent Kd, MS2 coat protein; higher = weaker binding; RNA-MaP array; FMN 200 µM where present
How it was run: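 Green signal from SNAP-549-labelled MS2 coat protein was normalised to red-channel RNA signal and to the median Fmax of control clusters. The protein was titrated from 0.7 or 1.5 nM, doubling to 3 µM, without and then with constant ligand, over designs transcribed by stalled E. coli RNA polymerase on Illumina sequencing-chip clusters, in 100 mM Tris-HCl pH 7.5, 80 mM KCl, 4 mM MgCl2, BSA, DTT, yeast tRNA and Tween-20. The apparent Kd is the median of filtered per-cluster binding-curve fits.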

[1] = designed as: ON switch for flavin mononucleotide, no ligand
[2] = ligand present: flavin mononucleotide, designed as: ON switch for flavin mononucleotide
[3] = designed as: OFF switch for flavin mononucleotide, no ligand
[4] = ligand present: flavin mononucleotide, designed as: OFF switch for flavin mononucleotide

Row | Sequence | apparent Kd [1] [nM] | apparent Kd [2] [nM] | apparent Kd [3] [nM] | apparent Kd [4] [nM]
1 | AGGGUGGGCUCAGGAUAUCAGGAAGAGAUGUGGACAUGAGGAUCACCCAUGUACCAGUGUUGUUAUGAGAAGGGAGAUACUGUA | 52.3 | 28.8 | – | –
2 | AGAGCCUCGUGAGGAUAUACAUGAGGAUCACCCAUGUAAAUGAAUGAACGGUGGAAACACCGAAUGUAGAAGGCACGAGGCUCA | – | – | 37.9 | 223
3 | AUAUCUUGUCGAGGAUAUGUAGUAUUGAUCUGAAAACAUGAGGAUCACCCAUGUAUACGGUGGGUACAGAAGGUGGAUGUAGAA | – | – | 416 | 427
4 | UCGCUCCGUGUAGGAUAUCGCCGUUCUAUUCGGCGAGAAGGACAUGAGGAUCACCCAUGUAUGUUAUUAUCACGCGUGGCGCAA | – | – | 16 | 19.1
5 | AGUAAGAUGCAGAAGGUGUCAGCUAGAGCUACGACAUGAGGAUCACCCAUGUACUAGAAACAGUACAAGGAUAUGCAUCUUACA | 80.2 | 8.27 | – | –
6 | UCACGGCUCGGAGGAUAUGACACAUGAGGAUCACCCAUGUGUGUAAGCCAAUAAACCUACAAAUGUCAGAAGGCCGCGCCUCAU | – | – | 15.3 | 14.7
7 | AUUUAUGGCCAGAAGGACAUGAGGAUCACCCAUGUAGGAUAUGGACGAUUUUGCUCGGCGGUUCGUUAAGAAAGCACCGGUGGU | 16.5 | 7.39 | – | –
8 | AUUAUAUAGACAGGAUAUUGAUUAUUAUUUUAACAUGAGGAUCACCCAUGUAACCUUAUGUGUAGCAAGAAGGGUCAUUUAUUA | – | – | 84.3 | 185
9 | UGAUAGGACAGAGGAUAUACCGAUAGGAUCUACUAUCGAACAAUCCUCACAUGAGGAUCACCCAUGUAGAAGGCUGUCCUAUCU | – | – | 25.2 | 284
10 | AGCACGAAAGUGCAACGAUGUACGAGAAGGACAUGAGGAUCACCCAUGUCGCUGUAACAGCACAUGUAGGAUAUCGUACAUCGA | – | – | 12.9 | 15.2
11 | AAAAAACAUGAGGAUCACCCAUGUCAAAAGACAUGAGGAUAUGUACAGACUUCGGUCUGUACAGAAGGCAUGAAAA | 489 | 43.6 | – | –
12 | GCCGAUUAAGUCAGGAUAUACCUAUGGAUACAUAGGUAGAAGGGACAUGAGGAUCACCCAUGUUCCUCUACGGC | – | – | 12.9 | 25.8
13 | AGUUGAAAUACAGGAUAUAUAUUAUUUUUAUUUAUAGAAGGGUAAUCACAUGAGGAUCACCCAUGUAUAUACGAGGAAGAAGAG | 292 | 263 | – | –
14 | GGGUACAUCGGAGGAUAUCAUGUAAAUACAUGAGGAUCACCCAUGUCGAUGGAGACAUCGGAAAUUGAGAAGGCCGAUGUACCG | 16.9 | 4.87 | – | –
15 | GUGUAGACAGGAUAUGCUUUGAGCGUAUGAGAGUAGGCUCGACAUGAGGAUCACCCAUGUAGAAGGGUCUACAC | – | – | 12.4 | 13.2
16 | CCUGCACAUGAGGAUCACCCAUGUCAGGAUAUCUCGCCGUGUGGAGCAACACGGUAUAAGAGAAGGGACACGGG | – | – | 28.7 | 25.7
17 | GUAGCUAUCGGAGGAUAUUCAUACCGGAAACGGACAUGAGGAUCACCCAUGUCGCGAAAGCGUUGGGAGAAGGCCGAUAGCUAC | 237 | 21.4 | – | –
18 | CCGGAUAUGCAGGAUAUCGUAUCGGAAACGAUACGAGAAGGGUAUACAUGAGGAUCACCCAUGUGUCCUACCGG | – | – | 23 | 33.1
19 | UUCAGCUCGUGAGGAUAUACAUGUGCUGGAAACAGCACUAAAGUUUUCACAUGAGGAUCACCCAUGUAGAAGGCACGAGCUGAG | – | – | 15.6 | 34.5
20 | ACAAUACAUGAGGAUCACCCAUGUUAGGAUAUACGCAUGCAUGCAUGCAUGCAUGCAAGUAGAAGGAACCAUGC | – | – | 28.6 | 26.8
21 | UCAUGGUAGCAGGAUAUGCUAUUUAUUUUUUAUGCAGAAGGGCUUACAUGAGGAUCACCCAUGUGUUAGGUUUA | – | – | 113 | 25.2
22 | GGUUAGGACAGAGGAUAUACGUGCUAGAGAUACUAGCAAAAUUUCCUCACAUGAGGAUCACCCAUGUAGAAGGCUGUCCUAUCG | – | – | 16.4 | 434
23 | UCGUGCCGGGUUACGAUCGACCCACAUGAGGAUCACCCAUGUAGAAGGACCAGCGUCGGCCCUUGGUAGGAUAUACAUGAAAUC | – | – | 106 | 135
24 | GUAAUACAUGAGGAUCACCCAUGUAAGGAUAUGCUAGCGGUCGGCUGACUGACUGCUAGCAGAAGGUACAUGAU | – | – | 85.1 | 128
25 | AAAAUCUAUAGAGGAUAUCGUUCUUAAAGAGAAUGAGAAGGCUAACAAUCAUGAGGACAUGAGGAUCACCCAUGUUGUGACCAU | 19.1 | 9.71 | – | –
26 | UGUGUGUGACAGGAUAUGCAGGUUAUGAGACGGGUAGAAGGGUCUACAUGAGGAUCACCCAUGUGGCCGGUUGG | – | – | 18 | 16.9
27 | CGCUCAGAGAACGAUACGAAUAGACAUGAGGAUCACCCAUGUAGAAGGACAACGGAAUAAACGUUGUAGGAUAUACAUUUAGUG | – | – | 34.3 | 90.4
